Data as given in PMC12005346 (ACS chemical neuroscience, 2023).
Where a name gives a salt, the structure may show the parent alone. *1 amine or outer side, *2 acyl side, *3 side chain or, on linkers, in order; H or OH if unused. Where a SMILES comes first, the peptide text is derived from it. Bridges are numbered along the chain shown (N, C = ends). Roman numbers before positions name the chains, in order. [ ]: non-standard residue; d: D form. Piperazine(1,4-diyl) = C1CN([*:2])CCN1[*:1]; Phe(4-F) = N[C@@H](Cc1ccc(F)cc1)C(=O)O; Dmt = Cc1cc(O)cc(C)c1C[C@H](N)C(=O)O; oXylylene = c1ccc(C[*:2])c(C[*:1])c1

Assays:
[1] = tested on: formalin-induced pain; assay: Formalin test; type: in vivo, mouse; settings: s.c. hind paw 100 nmol/20 μL, 15 min before formalin
In short: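 Test compound (100 nmol/20 μL) was injected s.c. into the left dorsal hind paw 15 min before formalin (1% in saline, 20 μL/paw) in the same paw. Vehicle was DMSO/saline 1:5 v/v, […] s.c. Total licking/biting time was scored in the early and late phases. Analysis was two-way ANOVA with Tukey's test.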

[2] = molecular target: human KOR expressed in CHO cells (Homo sapiens, UniProt P41145); assay: 35S-GTPγS coupling assay at KOR; type: biochemical
In short: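 Test compounds stimulated 35S-GTPγS coupling at human MOR, DOR or KOR expressed in CHO cells. Reference agonists were included to validate the assay: DAMGO for MOR, SNC80 for DOR and U50,488 for KOR. EC50 and EMAX were calculated separately for each independent experiment and reported as mean ± SEM of N ≥ 3 experiments.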

[3] = tested on: dependence and withdrawal; assay: Naloxone-precipitated withdrawal; type: in vivo, CD-1 mice; settings: 3.2 mg/kg s.c. repeated dosing, naloxone 30 mg/kg i.p. on day 4
[4] = tested on: response to thermal nociceptive stimuli; assay: Tail flick test after i.c.v. administration; type: in vivo, mouse; settings: i.c.v. 0.6 nmol/10 μL, 90 to 120 min after administration
In short: (§1)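 Mice received test compound i.c.v. at 0.6 nmol/10 μL. Vehicle was DMSO/saline 1:5 v/v, 10 μL/mouse. Hot plate and tail flick responses to thermal stimuli were recorded as a time course starting 15 min after dosing and expressed as % MPE. Groups were N = 12 or 7. Analysis was two-way ANOVA with Tukey's test versus vehicle.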

[5] = tested on: response to thermal nociceptive stimuli; assay: Hot plate test after i.c.v. administration; type: in vivo, mouse; settings: i.c.v. 0.6 nmol/10 μL, 90 to 120 min after administration
In short: as §1

Chain of human KOR expressed in CHO cells (P41145 whole entry): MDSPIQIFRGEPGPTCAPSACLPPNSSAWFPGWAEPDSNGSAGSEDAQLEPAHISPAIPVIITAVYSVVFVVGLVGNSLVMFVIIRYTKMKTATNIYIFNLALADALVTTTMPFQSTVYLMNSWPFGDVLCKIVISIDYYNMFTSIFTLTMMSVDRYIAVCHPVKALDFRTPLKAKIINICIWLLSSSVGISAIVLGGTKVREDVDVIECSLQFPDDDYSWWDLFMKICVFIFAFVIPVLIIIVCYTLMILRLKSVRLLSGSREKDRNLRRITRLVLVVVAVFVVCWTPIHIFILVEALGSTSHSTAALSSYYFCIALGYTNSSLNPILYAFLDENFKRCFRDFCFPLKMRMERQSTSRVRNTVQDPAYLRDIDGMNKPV

**Q.** `Cc1cc(O)cc(C)c1C[C@H](N)C(=O)N[C@@H]1CSCc2ccccc2CSC[C@@H](NC(=O)[C@@H](N)Cc2c(C)cc(O)cc2C)C(=O)NCC(=O)N[C@@H](Cc2ccc(F)cc2)C(=O)N2CCN(CC2)C(=O)[C@H](Cc2ccc(F)cc2)NC(=O)CNC1=O` [MJ4, 2 TFA c(Dmt-D-Cys-Gly-P-F-Phe)2-piperazine o-Xylene] (I: H-[Dmt][dC]G[Phe(4-F)] / II: H-[Dmt][dC]G[Phe(4-F)]; linker I:2-II:2 via oXylylene; linker I:C-II:C via Piperazine(1,4-diyl)) was tested. Which “licking/biting behavior induced by formalin, early phase” value [1] did it give?
**A.** did not change the effects induced by formalin

**Q.** What about the “licking/biting behavior induced by formalin, late phase” value [1] of the same compound?
**A.** did not change the effects induced by formalin

**Q.** And the “KOR agonist activity, in words” value [2]?
**A.** more potent agonist activity

**Q.** For `CN1CC[C@]23c4c5ccc(O)c4O[C@H]2[C@@H](O)C=C[C@H]3[C@H]1C5` [morphine], which “urine/feces output in naloxone-precipitated withdrawal” value [3] is on record?
**A.** comparable urine/feces output

**Q.** How did the “antinociceptive effect (% MPE), tail flick” value [4] turn out when biphalin was run?
**A.** antinociceptive effects steadily decrease

**Q.** And the “antinociceptive effect (% MPE), hot plate” value [5]?
**A.** antinociceptive effects steadily decrease
